Screens deposited in PubChem by several laboratories.
Cl transport mod = KCC2 (human) Cl- transport modulation. actives 2.2% (n = 190,000). Q9H2X9. KCC2 cells, thallium flux FluoZin-2 fluorescence. B-score of Tl+ flux slope (higher = more flux/activation; lower = inhibition) at 10 µM;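 active = thallium flux slope and its plate-corrected score both differing from the plate sample mean at a set confidence after two filtering rounds, in either direction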;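 also: slope of fluorescence scaled to starting intensity during 10 to 20 s after thallium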
ROMK primary = modulates human ROMK potassium channel activity; Tet-inducible ROMK, thallium flux fluorescence; actives lie on both sides; B-score at 10 µM; actives 2% (n = 130,000);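 active = signal ratio slope over the read window, or its plate-corrected B-score, at least 3 SD from the plate mean, either direction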;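 also: B-score of the F/F0 ratio slope over 7 to 12 s after thallium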
Target sequence (P48048 whole entry, looked up): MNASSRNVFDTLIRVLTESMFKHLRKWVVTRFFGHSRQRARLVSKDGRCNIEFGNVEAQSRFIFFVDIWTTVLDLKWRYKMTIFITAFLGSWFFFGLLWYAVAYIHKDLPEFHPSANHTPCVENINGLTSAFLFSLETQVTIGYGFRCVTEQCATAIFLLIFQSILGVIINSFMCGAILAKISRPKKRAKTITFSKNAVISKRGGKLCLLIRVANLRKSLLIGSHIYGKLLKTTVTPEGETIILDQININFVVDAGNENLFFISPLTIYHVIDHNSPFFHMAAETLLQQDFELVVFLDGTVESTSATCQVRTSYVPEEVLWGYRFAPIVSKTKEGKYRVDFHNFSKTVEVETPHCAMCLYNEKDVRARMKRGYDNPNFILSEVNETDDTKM
bCat nuc transl = modulators of beta-catenin nuclear translocation; HeLa beta-catenin nuclear translocation, immunofluorescence imaging; nuclear translocation activity, % at 5 µM; actives 0.3% (n = 190,000);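 active = nuclear translocation activity above 50% at 5 µM, with a well cell count of 50 or more; inconclusive = wells under 50 cells across six images, flagged as toxic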;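 also: per-cell ratio of nuclear to cytoplasmic median beta-catenin stain intensity; plate controls were DMSO negative control for no effect and GSK-3 inhibitor IX positive control for full effect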
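Signal – beta-catenin immunofluorescence imaging with DAPI · Test system – human HeLa cell line · Dosing – 5 µM primary single dose, 0.1% DMSO, 0.02–20 µM confirmation series · Measure – % activation, nuclear-to-cytoplasmic median beta-catenin signal ratio per cell · Incubation – 24 h compound exposure at 37°C, 5% CO2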
DTT redox prof = compounds producing H2O2 with reducing agent – biochemical, NIH compound library profiling, artefact control for MLSCN library redox annotation, primary screen; DTT-dependent redox cycling H2O2, phenol red/HRP absorbance; 100% = 100 µM peroxide control, 0% = buffer; AID 878; activation, % at 10 µM; actives 0.03% (n = 200,000);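 active = activation of at least 50% relative to the plate's high and low controls in the primary single-dose screen; inactive = activation below 50%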;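 also: compound incubated with DTT at 0.8 mM final as the reducing agent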
MT stabilize HCS = stabilizes microtubules in HeLa cells | % tubulin-high responders, % at 10 µM | AID 2205 | actives 0.83% (n = 200,000) | HeLa tubulin immunostaining HCS, 24 h; share of cells brighter than vehicle mean+2SD;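 active = plate Z-score above 3 for both tubulin-high and condensed-nucleus cell shares, with cell loss under 80%, at 10 µM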;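 also: anti alpha tubulin signal scored within the nucleus-defined area of each cell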
ROMK retest = confirmation of human ROMK potassium channel modulators; shares compounds with ROMK primary; ROMK thallium flux, fluorescence ratio; active compounds read low; normalized thallium flux (F/F0 slope) at 10 µM; actives 54% (n = 3,000); AID 1917;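 active = Flux at 10 µM at least 3 SD below or above vehicle control mean in one or both replicates; inconclusive = no clear call, values can overlap the other calls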
Starred values were filed as active, the others as inactive. In the library only some 3.7% were active in any assay of this set; here they are far more common.

Results for COc1ccc(C=O)cc1COc1ccc(F)cc1F ?
Cl transport mod: -0.931; DTT redox prof: 0.0; MT stabilize HCS: 2.3

How did NC1=NC2=C(CCCC2)C2(CCCCC2)S1 do in these assays?
Cl transport mod: -0.445; ROMK primary: -3.11*; bCat nuc transl: -2.9; DTT redox prof: 2.7; MT stabilize HCS: 7.9; ROMK retest: 0.0645*

How did COc1ccc(-c2cn(-c3ccc(Cl)cc3)c3[n+]2CCCCC3)cc1 do in these assays?
Cl transport mod: 1.47; bCat nuc transl: 1.2

How did COc1ccc(-c2oc3c(OC)c(OC)c(OC)c(O)c3c(=O)c2OC)cc1OC do in these assays?
Cl transport mod: 0.751; bCat nuc transl: -2.1; DTT redox prof: -1.7; MT stabilize HCS: 3.0

What do the screens show for `Cc1ccc(S(=O)(=O)NC2=NCN(C3CCCCC3)CN2)cc1`?
Cl transport mod: -0.284; bCat nuc transl: 1.0; DTT redox prof: -3.8; MT stabilize HCS: 4.7; ROMK retest: inconclusive

What do the screens show for `C/C(=N\NC(=O)CC1N=C(Cc2ccccc2)NNC1=O)c1ccccc1` (stereo not drawn)?
Cl transport mod: -0.0876; bCat nuc transl: 0.2; DTT redox prof: 1.6; MT stabilize HCS: 4.5

How did O=[N+]([O-])c1ccc2c(c1)nc1n2CCN(C2CCCCC2)C1 do in these assays?
Cl transport mod: -0.0392; ROMK primary: -5.86*; bCat nuc transl: -0.1; DTT redox prof: -1.2; MT stabilize HCS: 4.4; ROMK retest: 0.0532*

Results for Cc1cccc(COCC(Cc2ccccc2)N2CCN(C(=O)c3cccc(Cl)c3)CCC2=O)c1 (stereo not drawn) ?
Cl transport mod: -0.436; ROMK primary: -2.93*; DTT redox prof: 0.4; MT stabilize HCS: 3.3; ROMK retest: 0.0536*

Results for CCCCCCCSc1nnc(-c2ccccc2N)c(=O)[nH]1 ?
Cl transport mod: -3.14; ROMK primary: -1.96; bCat nuc transl: 0.8; DTT redox prof: -0.1; MT stabilize HCS: 3.1

How did COc1ccc(C2N(C(=O)N3CCOCC3)CCN2S(=O)(=O)c2ccc(C)cc2)cc1 (stereo not drawn) do in these assays?
ROMK primary: 1.86*; DTT redox prof: 0.0; MT stabilize HCS: 1.6; ROMK retest: 0.0833

Results for Cc1ccc(NC(C#N)c2ccccc2OCc2ccccc2)cc1 (stereo not drawn) ?
Cl transport mod: -1.93; bCat nuc transl: 0.3; DTT redox prof: -3.6; MT stabilize HCS: 6.2; ROMK retest: 0.095

Results for CCOC(=O)C1=C(O)C(=O)N(c2ccc(S(N)(=O)=O)cc2)C1c1ccccc1 (stereo not drawn) ?
Cl transport mod: -0.0567; bCat nuc transl: 0.3; DTT redox prof: 1.1; MT stabilize HCS: 3.1; ROMK retest: 0.0713

Results for O=C(Nc1ccc(N2CCN(c3ncccc3C(F)(F)F)CC2)nc1)c1cccs1 ?
Cl transport mod: -1.73; bCat nuc transl: 4.5; ROMK retest: 0.0738

How did COc1ccc(S(=O)(=O)Nc2ccccn2)cc1C do in these assays?
Cl transport mod: 0.615; ROMK primary: 0.874; bCat nuc transl: -0.2; DTT redox prof: 0.2; MT stabilize HCS: 2.4

How did CC1CC(N(C(=O)C2CC2)c2ccccc2)c2ccccc2N1C(=O)C1CC1 (stereo not drawn) do in these assays?
Cl transport mod: -1.58; ROMK primary: -3.43*; bCat nuc transl: -7.0; DTT redox prof: 3.5; MT stabilize HCS: 2.2; ROMK retest: 0.0584*

How did Cc1cc(C)cc(-n2c3nc4ccccc4nc3c3c(=O)n(Cc4ccco4)cnc32)c1 do in these assays?
Cl transport mod: 0.457; ROMK primary: 0.775; bCat nuc transl: 0.4; DTT redox prof: -0.3; MT stabilize HCS: 2.0

What do the screens show for `COc1ccc(-c2[nH]n(-c3ccc([N+](=O)[O-])cc3)c(=O)c2C=NCCN2CCNCC2)cc1`?
Cl transport mod: -1.1; ROMK primary: -2.95*; bCat nuc transl: -0.3; DTT redox prof: 0.8; MT stabilize HCS: 23.1; ROMK retest: 0.0592*

What do the screens show for `COc1ccc(C=O)cc1COc1c(F)c(F)cc(F)c1F`?
Cl transport mod: -0.555; ROMK primary: 3.92*; bCat nuc transl: -0.9; DTT redox prof: 0.5; MT stabilize HCS: 1.5; ROMK retest: 0.0908
